An excerpt weighted towards active compounds, which were near 3.3% of everything screened.
CendR NRP1 mod = modulators of CendR peptide binding to NRP-1, primary screen, biochemical, fluorescence polarization, uHTS | AID 602438, 2012 | inhibition, % at 25 µM | FAM-RPARPAR peptide binding to NRP-1 | 360,000 compounds, 0.85% hits;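 active = inhibition or corrected inhibition above about 18%, plus a signal ratio from 0.5 to 1.5, limit read from the data, passing the limit was not always enough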
Exocytosis inh = LAMP-1 surface exposure blockers, TALL-104 cells – cell-based, flow cytometry, MLPCN library, primary screen; inhibition, % at 10 µM; 360,000 compounds, 0.66% hits; TALL-104 LAMP-1 surface exposure; cells stimulated with thapsigargin and PMA;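 active = inhibition above about 55%, limit read from the data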
ATG4B inhibitor = ATG4B protease inhibitors, primary screen, biochemical, fluorescence, uHTS | AID 504462, 2011 | Cysteine protease ATG4B (Homo sapiens), Q9Y4P1 | inhibition, % at 8.33 µM | 340,000 compounds, 0.51% hits | ATG4B cleavage of LC3-PLA2, NBD-HPC fluorescence, 1 h; in the data active = inhibition above about 40%
Target sequence (Q9Y4P1 whole entry, looked up): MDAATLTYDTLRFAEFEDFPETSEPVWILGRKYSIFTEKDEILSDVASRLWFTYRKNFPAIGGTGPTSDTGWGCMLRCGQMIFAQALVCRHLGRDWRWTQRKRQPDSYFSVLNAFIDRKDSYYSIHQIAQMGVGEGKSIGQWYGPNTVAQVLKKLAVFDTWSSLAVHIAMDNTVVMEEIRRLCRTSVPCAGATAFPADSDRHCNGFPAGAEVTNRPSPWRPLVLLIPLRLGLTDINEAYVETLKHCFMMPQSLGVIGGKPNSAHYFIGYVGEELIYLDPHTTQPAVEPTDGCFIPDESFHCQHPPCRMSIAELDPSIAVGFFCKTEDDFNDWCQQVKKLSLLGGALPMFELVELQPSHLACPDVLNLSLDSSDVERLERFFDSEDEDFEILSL
Myeloid diff MLP = induction of myeloid progenitor differentiation, primary screen, cell-based, flow cytometry, MLPCN library. calls only at 10 µM. ER-HoxA9 myeloid progenitors, lysozyme-GFP differentiation. 360,000 compounds, 1% hits. AID 624256, 2012;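 active = normalized GFP-positive differentiation at or above the plate's own cutoff, the solvent-only control mean plus 3 SD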;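 note: cells exposed to compound for four days before flow analysis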
ABCB6 inh MLPCN = ABCB6 transporter inhibitors, primary screen, K562-ABCB6 cells, flow cytometry, MLPCN library; AID 602162, 2011; K562-ABCB6 porphyrin accumulation, 1 h; stronger effect = lower value; 360,000 compounds, 0.19% hits; ATP-binding cassette sub-family B member 6 (Homo sapiens), Q9NP58; fluorescence ratio to DMSO, % at 10 µM;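 active = fluorescence ratio to DMSO below 75%, the collection mean minus 3 SD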;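 note: signal is porphyrin accumulated inside mitochondria; lower ratio means ABCB6 inhibition with less porphyrin fluorescence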
Arrestin-AP2 inh = inhibitors of beta-arrestin/AP2 binding, primary screen, biochemical, GPCR trafficking, flow cytometry | beta-arrestin 1 C-terminal peptide binding to AP2 beta2-adaptin appendage (human) | FITC-arrestin peptide / GST-AP2 beads; AP2 beta2 appendage carries R879A mutation | inhibition, % at 10 µM | 340,000 compounds, 0.31% hits | AID 504490, 2011;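 active = inhibition above a set limit, near 3 SD of compounds lacking own fluorescence, cut at about 54% in these data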
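system = GST-tagged AP2 beta2-adaptin appendage (R879A) on 4 µm glutathione beads | reagent = FITC-labelled arrestin peptide probe, 50 nM final | schedule = compound with beads 12 min RT, then probe 1 h RT | signal = HyperCyt-sampled flow cytometry, FL1 channel, ex 488/em 535 nm | read-out = percent response from loss of bead-bound FITC fluorescence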
Myeloid diff = inducers of myeloid progenitor differentiation, confirmation, cell-based, GFP/Mac1 flow cytometry, cherry pick 01 | 2,300 compounds, 2% hits | calls only | shares compounds with Myeloid diff MLP | AID 651706, 2012 | ER-HoxA9 myeloid progenitors, GFP/Mac1 double-positive flow;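 active = share of green or green-and-red cells above 9 and 9% in run 1 or 4 and 3% in run 2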
GFP autofluor = compound fluorescence in myeloid differentiation counter-screen | fluorescence response, % (concentration not given with the values) | shares compounds with Myeloid diff MLP | 2,300 compounds, 7.4% hits | ER-HoxA9 myeloid progenitors, no estrogen, GFP autofluorescence flow cytometry; vehicle wells 0%, positive control 100% | AID 651707;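 active = over 5% cells positive for green fluorescent reporter, or over 2% positive for both it and APC stain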
A number is an active result.

Screening CCOc1ccc(N(CC(=O)Nc2cc(Cl)ccc2C)S(C)(=O)=O)cc1 returned CendR NRP1 mod inactive, Exocytosis inh inactive, ATG4B inhibitor inactive, Myeloid diff MLP active, ABCB6 inh MLPCN inactive, Arrestin-AP2 inh inactive, Myeloid diff inactive and GFP autofluor inactive.
Cc1ccc(-c2cnc3n2CCCCC3)cc1 was read as CendR NRP1 mod inactive, Exocytosis inh inactive, ATG4B inhibitor inactive, Myeloid diff MLP inactive, ABCB6 inh MLPCN inactive and Arrestin-AP2 inh inactive.
COc1ccc(OC)c(S(=O)(=O)N2CCC(C(=O)NCc3ccccc3)CC2)c1 was read as CendR NRP1 mod inactive, Exocytosis inh inactive, ATG4B inhibitor inactive, Myeloid diff MLP inactive, ABCB6 inh MLPCN inactive, Arrestin-AP2 inh inactive, Myeloid diff inactive and GFP autofluor inactive.
O=C(CSc1nc2ccccc2n1CC(=O)N1CCCC1)Nc1ccc2c(c1)OCO2 was read as CendR NRP1 mod inactive, Exocytosis inh inactive, ATG4B inhibitor inactive, Myeloid diff MLP active, ABCB6 inh MLPCN inactive, Arrestin-AP2 inh inactive, Myeloid diff inactive and GFP autofluor inactive.
`Cc1cc(C)cc(NC(=S)NCC2CCCO2)c1` (centres undefined) gave CendR NRP1 mod inactive, Exocytosis inh inactive, ATG4B inhibitor inactive, Myeloid diff MLP inactive, ABCB6 inh MLPCN inactive, Arrestin-AP2 inh inactive, Myeloid diff inactive and GFP autofluor inactive.
`COc1ccccc1CN(Cc1nc2ccccc2c(=O)[nH]1)C(=O)Nc1ccc(C)cc1` gave CendR NRP1 mod inactive, Exocytosis inh inactive, ATG4B inhibitor inactive, Myeloid diff MLP inactive, ABCB6 inh MLPCN inactive, Arrestin-AP2 inh inactive, Myeloid diff active and GFP autofluor inactive.
`CC(=O)Nc1ccc(S(=O)(=O)NCc2ccccn2)cc1` gave CendR NRP1 mod inactive, Exocytosis inh inactive, ATG4B inhibitor inactive, Myeloid diff MLP inactive, ABCB6 inh MLPCN inactive and Arrestin-AP2 inh inactive.
Screening CN1/C(=C\C(=O)c2cncc(Br)c2)C(C)(C)c2ccccc21 returned CendR NRP1 mod inactive, Exocytosis inh inactive, ATG4B inhibitor inactive, Myeloid diff MLP active, ABCB6 inh MLPCN inactive, Arrestin-AP2 inh inactive, Myeloid diff inactive and GFP autofluor 20.
`O=[N+]([O-])c1cc([N+](=O)[O-])c2nonc2c1Nc1ccccc1O` gave CendR NRP1 mod inactive, Exocytosis inh inactive, ATG4B inhibitor inactive, Myeloid diff MLP active, ABCB6 inh MLPCN inactive, Arrestin-AP2 inh inactive, Myeloid diff inactive and GFP autofluor inactive.
Screening O=C(CSc1nnc(-c2ccccc2Br)o1)N1CCN(C(=O)c2ccco2)CC1 returned CendR NRP1 mod inactive, Exocytosis inh inactive, ATG4B inhibitor inactive, Myeloid diff MLP inactive, ABCB6 inh MLPCN inactive, Arrestin-AP2 inh inactive, Myeloid diff inactive and GFP autofluor inactive.
CN1CCN(S(=O)(=O)c2ccc(NC(=S)NC(=O)c3ccccc3)cc2)CC1 was read as CendR NRP1 mod inactive, Exocytosis inh inactive, ATG4B inhibitor inactive, Myeloid diff MLP active, ABCB6 inh MLPCN inactive, Arrestin-AP2 inh inactive, Myeloid diff inactive and GFP autofluor inactive.
COc1ccccc1NC(=O)Cn1c2ccccc2c2nc3n(c(=O)c21)CCS3 was read as CendR NRP1 mod inactive, Exocytosis inh inactive, ATG4B inhibitor inactive, Myeloid diff MLP active, ABCB6 inh MLPCN inactive, Arrestin-AP2 inh inactive, Myeloid diff inactive and GFP autofluor inactive.
Cc1ccc(S(=O)(=O)N/N=C\C=C\c2ccccc2)cc1 was read as CendR NRP1 mod inactive, Exocytosis inh inactive, ATG4B inhibitor inactive, ABCB6 inh MLPCN inactive, Arrestin-AP2 inh inactive, Myeloid diff inactive and GFP autofluor inactive.
Screening O=C(c1cc(C2CCCCN2C(=O)OCCF)on1)N1CCOCC1 (centres undefined) returned CendR NRP1 mod inactive, Exocytosis inh inactive, Myeloid diff MLP inactive and ABCB6 inh MLPCN inactive.
`Cc1sc2nc(C(C)C)nc(SCC(=O)N3CCOCC3)c2c1C` gave CendR NRP1 mod inactive, Exocytosis inh inactive, ATG4B inhibitor inactive, Myeloid diff MLP inactive, ABCB6 inh MLPCN inactive and Arrestin-AP2 inh inactive.
`C/C(=N\NC(=O)C1CCCN(S(=O)(=O)c2ccccc2)C1)c1ccccn1` (centres undefined) gave CendR NRP1 mod inactive, Exocytosis inh inactive, ATG4B inhibitor inactive, ABCB6 inh MLPCN inactive, Arrestin-AP2 inh inactive, Myeloid diff inactive and GFP autofluor inactive.
For Cc1ccc(-c2cc3nc(-c4ccccc4)cc(NCCCO)n3n2)cc1 the results were CendR NRP1 mod inactive, Exocytosis inh inactive, Myeloid diff MLP inactive and ABCB6 inh MLPCN inactive.
For Cc1ccc(NC(=O)c2ccc(NCCCN3CCC(C)CC3)c([N+](=O)[O-])c2)cc1F the results were CendR NRP1 mod inactive, Exocytosis inh 68, ATG4B inhibitor inactive, Myeloid diff MLP inactive, ABCB6 inh MLPCN inactive, Arrestin-AP2 inh inactive, Myeloid diff inactive and GFP autofluor inactive.
Screening CCOC(=O)CC1C(=O)NCCN1S(=O)(=O)c1ccc(Cl)cc1 (centres undefined) returned CendR NRP1 mod inactive, Exocytosis inh inactive, ATG4B inhibitor inactive, Myeloid diff MLP active, ABCB6 inh MLPCN inactive, Arrestin-AP2 inh inactive, Myeloid diff inactive and GFP autofluor inactive.
For Cc1ccccc1S(=O)(=O)N(C)C[C@@H]1OCc2cn(nn2)CCCC(=O)N([C@H](C)CO)C[C@H]1C the results were CendR NRP1 mod inactive, Exocytosis inh inactive, Myeloid diff MLP inactive and ABCB6 inh MLPCN inactive.
O=C(CCn1c(=O)sc2ccccc21)NC1=NCCS1 was read as CendR NRP1 mod inactive, Exocytosis inh inactive, ATG4B inhibitor inactive, Myeloid diff MLP inactive, ABCB6 inh MLPCN inactive, Arrestin-AP2 inh inactive, Myeloid diff inactive and GFP autofluor inactive.
Screening O=S(=O)(N/N=C\C=C\c1ccccc1)c1ccc(Br)cc1 returned CendR NRP1 mod inactive, Exocytosis inh inactive, ATG4B inhibitor inactive, Myeloid diff MLP inactive, ABCB6 inh MLPCN inactive and Arrestin-AP2 inh inactive.
`O=C(CNC(=O)c1ccc2ccccc2c1)NCc1ccccc1F` gave CendR NRP1 mod inactive, Exocytosis inh inactive, ATG4B inhibitor inactive, Myeloid diff MLP inactive, ABCB6 inh MLPCN inactive and Arrestin-AP2 inh inactive.
`O=C1Nc2ccccc2-n2nnnc2C1N1CCN(c2ccc(F)cc2)CC1` (centres undefined) gave CendR NRP1 mod inactive, Exocytosis inh inactive and Myeloid diff MLP inactive.
